Test results as given in ChEMBL document CHEMBL3407346, “Design, synthesis, and biological evaluation of sulfonyl acrylonitriles as novel inhibitors of cancer metastasis and spread” (J Med Chem, 2015).
pEC50: −log10 of the molar value. Active and inactive are the calls of the source. The rule behind the calls is not given here.

Legend:
Mus musculus [1] = experiment: Toxicity in athymic nu/nu mouse xenografted with human SKOV3 cells assessed as weight loss at 5 mg/kg, ip administered thrice a week for 14 days; type: organism-based, SK-OV-3; design: dose 5 mg/kg, route intraperitoneal; conditions: in vivo, 336 h
[2] = Cytotoxicity against human BxPC3 cells co-cultured with human mesothelial cells at 10 uM after 4 hrs by firefly luciferase assay relative to control; type: functional, BXPC-3
Summary of the method: (§1)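 Co-culture of luciferase-transduced cancer cells (puromycin/G418-selected retroviral pLuc) with confluent human mesothelial monolayers. Suspended cancer cells plus 10 µM compound (final) or DMSO were overlaid for 4 h. Non-adherent cells were washed off and surviving adherent cells quantified by firefly luciferase luminescence. Efficacy = treated/DMSO luminescence ratio; mean±SEM, n=3.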

SK-OV-3 = experiment: Inhibition of peritoneal carcinomatosis of human SKOV3 cells in athymic nu/nu mouse at 5 mg/kg, ip administered thrice a week for 14 days by luciferase reporter assay relative to vehicle-treated control; type: functional, organism-based; design: dose 5 mg/kg
Summary of the method: (§2)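 Athymic female nu/nu mice, 5 weeks old, received 5 mg/kg compound or vehicle (80% PEG400:20% ethanol) IP 4 h before IP injection of 1.5×10⁶ A2780-luc or 2×10⁶ SKOV3-luc cells, n=7 per arm. Dosing continued IP three times a week for 14 days. Tumour burden was imaged weekly by abdominal bioluminescence after IP D-luciferin/ketamine/xylazine; mean±SEM, unpaired t-test vs vehicle.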

[3] = Cytotoxicity against human SKOV3 cells co-cultured with human mesothelial cells at 10 uM after 4 hrs by firefly luciferase assay relative to control; type: functional, SK-OV-3; summary of the method: as §1
[4] = Cytotoxicity against human SU86 cells co-cultured with human mesothelial cells at 10 uM after 4 hrs by firefly luciferase assay relative to control; type: functional; summary of the method: as §1
Mus musculus [5] = experiment: Toxicity in athymic nu/nu mouse xenografted with human A2780 cells assessed as weight loss at 5 mg/kg, ip administered thrice a week for 14 days; type: organism-based; design: dose 5 mg/kg, route intraperitoneal; conditions: in vivo, 336 h
[6] = Cytotoxicity against human SU86 cells co-cultured with human mesothelial cells after 4 hrs by firefly luciferase assay relative to control; type: functional, cell-based
Summary of the method: (§3)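 Luciferase-expressing cancer cells in suspension were treated with a series of compound concentrations or DMSO, overlaid on confluent human mesothelial monolayers for 4 h, and washed to remove non-adherent cells. Surviving adherent cells were read by luciferase luminescence relative to vehicle, and EC50 was derived from the concentration series.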

A2780 [7] = experiment: Induction of apoptosis in human A2780 cells assessed as increased cellular levels of cleaved caspase 3 at 5 uM after 4 hrs by immunoblot analysis; type: functional, cell-based
Summary of the method: (§4)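 A2780 cells were suspended and allowed to adhere for 4 h with DMSO or test compound (5 µM in DMSO). Cells were collected and lysed, lysates normalised for total protein, and cleaved PARP and cleaved caspase 3 detected by immunoblot with actin as loading control. A sulfide analog served as negative control.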

A2780 [8] = experiment: Inhibition of peritoneal carcinomatosis of human A2780 cells in athymic nu/nu mouse at 5 mg/kg, ip administered thrice a week for 14 days by luciferase reporter assay relative to vehicle-treated control; type: functional, organism-based; design: dose 5 mg/kg; summary of the method: as §2
A2780 [9] = experiment: Induction of apoptosis in human A2780 cells assessed as increased cellular levels of cleaved PARP at 5 uM after 4 hrs by immunoblot analysis; type: functional, cell-based; summary of the method: as §4
[10] = Cytotoxicity against human SKOV3 cells co-cultured with human mesothelial cells after 4 hrs by firefly luciferase assay relative to control; type: functional, cell-based; conditions: SK-OV-3, 4 h; summary of the method: as §3
A2780 [11] = experiment: Cytotoxicity against human A2780 cells co-cultured with human mesothelial cells after 4 hrs by firefly luciferase assay relative to control; type: functional, cell-based; conditions: A2780, 4 h; summary of the method: as §3
A2780 [12] = experiment: Cytotoxicity against human A2780 cells co-cultured with human mesothelial cells at 10 uM after 4 hrs by firefly luciferase assay relative to control; type: functional; summary of the method: as §1
[13] = Cytotoxicity against human BxPC3 cells co-cultured with human mesothelial cells after 4 hrs by firefly luciferase assay relative to control; type: functional, cell-based; conditions: BXPC-3, 4 h; summary of the method: as §3
HT-29 [14] = experiment: Cytotoxicity against human HT-29 cells co-cultured with human mesothelial cells at 50 to 200 uM preincubated for 24 hrs followed by co-culturing measured after 4 hrs by firefly luciferase assay relative to control; type: functional, cell-based; conditions: in the assay text read “after 5 hrs” for “after 4 hrs”
Summary of the method: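 Luciferase-expressing HT-29 cells were pretreated 24 h with water or various BSO concentrations, trypsin-suspended, then overlaid on confluent human mesothelial monolayers with compound and BSO for 5 h. Non-adherent cells were washed off and survivors read by luciferase luminescence.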

HT-29 [15] = experiment: Reduction of cellular GSH level in human HT-29 cells after 24 hrs by […]; type: functional, cell-based
Summary of the method: (§5)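 Glutathione was measured with a commercial kit per the manufacturer's instructions, with TNB production rate proportional to GSH. Cell-free GSH was tested with compounds, and HT-29 luciferase cell lysates were assayed after compound exposure.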

[16] = Antitumor activity against human MIAPaCa2 cells xenografted in ip dosed Ncr-Nu/Nu mouse assessed as metastases administered on day 1, 3, 5, 7 and measured after 8 weeks by fluorescent imaging analysis (reference value: 40%); type: functional, MIA PaCa-2
Summary of the method: (§6)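 Orthotopic pancreatic model in male NCr-Nu/Nu nude mice, 6-8 wk old. 1×10⁶ RFP-expressing MiaPaCa-2 cells in soluble ECM were injected into the pancreatic tail. Tumour resected with distal pancreatectomy, with no residual disease confirmed by intraoperative RFP imaging. Compound or vehicle (4:1 PEG400:EtOH) given IP at surgery and on days 3, 5 and 7. Local and metastatic recurrence scored by fluorescent imaging after 8 weeks.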

[17] = Antimetastatic activity against human MIAPaCa2 cells xenografted in ip dosed Ncr-Nu/Nu mouse assessed as total recurrence administered on day 1, 3, 5, 7 and measured after 8 weeks by fluorescent imaging analysis (reference value: 67%); type: functional, MIA PaCa-2; summary of the method: as §6
[18] = Antimetastatic activity against human MIAPaCa2 cells xenografted in ip dosed Ncr-Nu/Nu mouse assessed as local recurrence administered on day 1, 3, 5, 7 and measured after 8 weeks by fluorescent imaging analysis (reference value: 60%); type: functional, MIA PaCa-2; summary of the method: as §6
HT-29 [19] = experiment: Induction of apoptosis in human HT-29 cells at 10 uM incubated for 30 mins followed by coculturing with human mesothelial cells for 5 hrs by firefly luciferase assay in presence of NAC; type: functional, cell-based
Summary of the method: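 Firefly luciferase-expressing HT-29 cells were incubated 30 min with compound plus vehicle (water) or 680 µM N-acetylcysteine, trypsin-suspended, and co-cultured 5 h on human mesothelial monolayers with compound and NAC. Surviving adherent cells were detected by luciferase luminescence; mean light output ±SEM.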

[20] = Glutathione reactivity assessed as reduction in detectable GSH level by Ellman's reagent-based assay; summary of the method: as §5
HT-29 [21] = experiment: Reduction of cellular GSH level in human HT-29 cells incubated for 30 mins followed by co-culturing with human mesothelial cells measured after 5 hrs by […]; type: functional, cell-based
HT-29 [22] = experiment: Induction of apoptosis in human HT-29 cells using compound pre-mixed with NAC; type: functional, cell-based

Compound	Activity (Mus musculus [1])	Ratio [2]	inhibition (SK-OV-3)	Ratio [3]	Ratio [4]	Activity (Mus musculus [5])	pEC50 [6]	Activity (A2780 [7])	inhibition (A2780 [8])	Activity (A2780 [9])	pEC50 [10]	pEC50 (A2780 [11])	Ratio (A2780 [12])	pEC50 [13]	Activity [16] [%]	Activity [17] [%]	Activity [18] [%]	other results
CC(C)(c1ccc(S(=O)(=O)/C=C/C#N)cc1)c1nc2ccccc2o1	Non-toxic	0.24	Active	0.17	0.29	Non-toxic	5.19	Active	Active	Active	5.27	5.66	0.01	5.51				
CCCCS(=N)(=O)CC[C@H](N)C(=O)O (some centres not stated)																		Activity (HT-29 [14]): inactive; Activity (HT-29 [15]): Active
Cc1ccc2oc(C(C)(C)c3ccc(S(=O)(=O)/C=C/C#N)cc3)nc2c1		0.09		0.17	0.2		5.14				5.25	5.68	0.1	5.46	10	50	40	
CC(C)(c1ccc(S(=O)(=O)/C=C/C#N)cc1)c1nnc(-c2ccccc2)o1		0.24		0.25	0.45		5.21				5.24	5.59	0.06	5.51	0	45	45	
CC(C)(C(=O)NCc1ccccc1)c1ccc(S(=O)(=O)/C=C/C#N)cc1	Non-toxic	0.16	Active	0.52	0.21	Non-toxic	5.13	Active	Active	Active	5.06	5.52	0.1	5.43	6	6	6	
CC(C)(C)c1cc(S(=O)(=O)/C=C/C#N)ccc1OCC(=O)NC1CCCCC1	Non-toxic	0.09	Active	0.19	0.21	Non-toxic	5.18	Active	Active	Active	5.21	5.59	0.01	5.47				
N#C/C=C/S(=O)(=O)c1ccc(C2(C(=O)NC3CCCCC3)CCC2)cc1	Non-toxic	0.18	Active	0.33	0.32	Non-toxic	5.10	Active	Active	Active	5.13	5.51	0.09	5.44	20	40	30	
CC(C)(C)c1ccc(S(=O)(=O)/C=C/C#N)cc1 [BAY-11-7085]	Non-toxic	0.07	Active	0.32	0.13	Non-toxic	5.23	Active	Active	Active	5.30	5.59	0.04	5.46	31	38	31	Activity (HT-29 [19]): inactive; Activity [20]: Active; Activity (HT-29 [21]): Active; Activity (HT-29 [22]): inactive
